Tests used:
B. subtilis XPRT [1] = target: T1, B. subtilis XPRT (Bacillus subtilis, UniProt P42085); test: Size exclusion chromatography of XPRT with ppGpp in the mobile phase; settings: 35 μM ppGpp in the mobile phase, XPRT at 10 or 20 μM
Procedure, shortened: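 Untagged (TEV-cleaved) XPRT at 10 or 20 μM was run on a Superose 12 column at 0.25 mL/min. The mobile phase was 20 mM HEPES pH 8, 300 mM NaCl, 10 mM MgCl2, with ppGpp at 35 μM final, after equilibration with ≥1 column volume. A280 traces were baseline-normalized. Predicted retention volumes (monomer 13.58, dimer 12.41) came from the 21038 Da molecular weight and a column standard curve.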

B. subtilis XPRT [2] = target: T1, B. subtilis XPRT; test: DRaCALA binding of 32P-labeled alarmones to XPRT; settings: for nH (Hill coefficient from binding curve): DRaCALA binding curve, ± standard error
Procedure, shortened: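 Purified hexahistidine-tagged B. subtilis XPRT at varied concentrations was mixed with 32P-labelled alarmone in 20 mM HEPES pH 8, 100 mM NaCl, 10 mM MgCl2. The label was added at 1:50–1:100 of the first synthesis elution fraction. After 10 min at room temperature, aliquots were spotted on nitrocellulose, dried ≥20 min and phosphorimaged. Fraction bound was edge-corrected and fitted to Y = (Bmax × X^h)/(Kd^h + X^h).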

B. subtilis XPRT [3] = target: T1, B. subtilis XPRT; test: XPRT activity assay; type: biochemical; settings: 1 mM PRPP, 50 μM xanthine; ± standard error
Procedure, shortened: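 Xanthine started the reaction, and XMP was followed at A252 for 10 min (Δε 5350 M−1cm−1). Initial-velocity slopes were normalized to uninhibited controls and fitted to Y = 1/(1 + (X/IC50)^n), with n reported as napp.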

(p)ppGpp^0 B. subtilis = test: GTP levels by thin layer chromatography of 32P-orthophosphate-labeled cells; type: cell-based, Bacillus subtilis
B. subtilis = B. subtilis viability assay; type: cell-based, Bacillus subtilis; settings: (p)ppGpp^0 xpt mutant B. subtilis, 1 mM xanthine
Procedure, shortened: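 Strains were taken from single colonies, resuspended in S7 plus VILMTH amino acids, and spread on Spizizen casamino-acid agar for about 16 h at 30 °C. Cells were collected, diluted to OD600 0.01 in S7+VILMTH and grown to OD600 ≈ 0.2. After a t=0 sample, cultures were split and given 1 mM xanthine or water. Sampling was at 30, 60 and 120 min. Ten-fold dilutions were plated on LB for CFU/mL, in triplicate.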

XPRT = XPRT (Bacillus subtilis, UniProt P42085); test: XPRT interaction with ppApp; type: binding; settings: data not shown
Chain of XPRT (P42085 whole entry): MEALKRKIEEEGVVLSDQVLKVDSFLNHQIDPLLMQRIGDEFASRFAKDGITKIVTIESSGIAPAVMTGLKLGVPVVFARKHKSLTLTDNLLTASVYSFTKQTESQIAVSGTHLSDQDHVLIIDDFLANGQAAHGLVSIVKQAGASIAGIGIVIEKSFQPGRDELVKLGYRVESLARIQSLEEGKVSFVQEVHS

B. subtilis XPRT [4] = target: T1, B. subtilis XPRT; test: biochemical

T1 sequence (P42085 whole entry): as above

| SMILES | Kd (B. subtilis XPRT [2]) [nM] | nH (Hill coefficient from binding curve) (B. subtilis XPRT [2]) | napp (apparent Hill coefficient from inhibition curve) (B. subtilis XPRT [3]) | also measured |
| --- | --- | --- | --- | --- |
| Nc1nc2c(ncn2[C@@H]2O[C@H](COP(=O)(O)OP(=O)(O)O)[C@@H](OP(=O)(O)OP(=O)(O)O)[C@H]2O)c(=O)[nH]1 [ppGpp] | 950 ± 30 | 2.1 ± 0.1 | 1.7 ± 0.1 | effect on XPRT oligomeric state (B. subtilis XPRT [1]): stabilized the dimeric XPRT population |
| Nc1nc2c(ncn2[C@@H]2O[C@H](COP(=O)(O)O)[C@@H](OP(=O)(O)OP(=O)(O)O)[C@H]2O)c(=O)[nH]1 [pGpp] | 760 ± 40 | 2.3 ± 0.2 | 1.6 ± 0.1 |  |
| O=c1[nH]c(=O)c2nc[nH]c2[nH]1 [xanthine] |  |  |  | increase in (p)ppGpp^0 GTP levels ((p)ppGpp^0 B. subtilis; (p)ppGpp^0 B. subtilis during growth with xanthine): ~ 6 fold; GTP levels ((p)ppGpp^0 B. subtilis; (p)ppGpp^0 vs wild type B. subtilis, 1 mM xanthine, 30 min): elevated relative to wild type; viability (colony forming units) (B. subtilis): unaffected |
| Nc1ncnc2c1ncn2[C@@H]1O[C@H](COP(=O)(O)OP(=O)(O)O)[C@@H](OP(=O)(O)OP(=O)(O)O)[C@H]1O [ppApp] |  |  |  | interaction with XPRT (XPRT): does not interact |
| Nc1nc2c(ncn2[C@@H]2O[C@H](COP(=O)(O)OP(=O)(O)OP(=O)(O)O)[C@@H](OP(=O)(O)OP(=O)(O)O)[C@H]2O)c(=O)[nH]1 [pppGpp] | 9600 ± 2200 | 1.3 ± 0.2 | 1.5 ± 0.1 | Ki (B. subtilis XPRT [4]): 2500 nM |
